Results on ten compounds are retold here after ChEMBL document CHEMBL4257504, “Tricyclic xanthine derivatives containing a basic substituent: adenosine receptor affinity and drug-related properties” (Medchemcomm, 2018).

The nature of data set [1]: Drug level in human liver microsomes treated with 2-(4-(2-(1,3-Dibutyl-2,4-dioxo-1,2,3,4,7,8-hexahydropyrimido[2,1-f]purin-9(6H)-yl)ethyl)phenoxy)-N-(3-(diethylamino)propyl)-acetamide at 50 uM preincubated for 5 mins followed by addition of NADPH regenerating system and measured after 120 mins by UPLC/MS analysis. The settings on record: 2 h. The class given is ADME, microsome. The procedure, abridged:
(§1)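 Incubations use pooled human (adult male and female) or rat liver microsomes at 1 mg/ml in 0.1 M Tris-HCl pH 7.4 with compound at 50 μM. After 5 min preincubation at 37 °C, an NADPH regenerating system is added to start the reaction. Cold methanol stops it at 120 min; samples are centrifuged and the supernatant analysed by UPLC/MS.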
Background: Microsomes from liver hold many membrane-bound enzymes, among them those of drug oxidation.

Data set [2] in a line: Drug level in rat liver microsomes treated with 2-(4-(2-(1,3-Dibutyl-2,4-dioxo-1,2,3,4,7,8-hexahydropyrimido[2,1-f]purin-9(6H)-yl)ethyl)phenoxy)-N-(3-(diethylamino)propyl)-acetamide at 50 uM preincubated for 5 mins followed by addition of NADPH regenerating system and measured after 120 mins by UPLC/MS analysis. The data set is classed as ADME, microsome. The settings on record: 2 h. The method in brief: as §1

The target of data set [3] is T1, Adenosine receptor A1 (Rattus norvegicus, UniProt P25099).
T1 sequence (P25099 whole entry): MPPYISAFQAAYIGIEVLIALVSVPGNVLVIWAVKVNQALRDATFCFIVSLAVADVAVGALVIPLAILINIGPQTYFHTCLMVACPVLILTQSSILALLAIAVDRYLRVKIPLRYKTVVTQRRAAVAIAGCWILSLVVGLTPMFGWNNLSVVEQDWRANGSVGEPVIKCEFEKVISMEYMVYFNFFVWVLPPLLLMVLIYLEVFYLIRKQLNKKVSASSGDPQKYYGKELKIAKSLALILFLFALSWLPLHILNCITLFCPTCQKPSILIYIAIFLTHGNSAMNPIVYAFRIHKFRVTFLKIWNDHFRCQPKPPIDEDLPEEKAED
The experiment in a line: Displacement of [3H]CCPA from adenosine A1 receptor in rat brain cortical membranes. The class given is cell membranes. The method in brief: (§2)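 Membrane radioligand binding: A1 in rat brain cortical membranes and A2A in rat brain striatal membranes, with human A1 and A2A in recombinant CHO cell membranes. Radioligands are [3H]CCPA for A1 and [3H]MSX-2 for A2A. Full concentration-inhibition curves use six to ten concentrations spanning three orders of magnitude, with at least three independent experiments.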
In general terms: Loss of bound radioactivity is the signal in a displacement assay; it reports binding, not function.

Data set [4] deals with T2, Adenosine receptor A1 (Rattus norvegicus) (UniProt P25099).
T2 sequence (whole entry): T1 sequence (P25099 whole entry)
The experiment in a line: Displacement of [3H]CCPA from adenosine A1 receptor in rat brain cortical membranes at 1 uM relative to control. The class given is cell membranes.

In data set [5] the target is Adenosine receptor A2a (Rattus norvegicus, UniProt P30543). The experiment in a line: Displacement of [3H]MSX-2 from adenosine A2A receptor in rat brain striatal membranes. The data set is classed as cell membranes, Striatum, Membrane. The procedure, abridged:
as §2

Data set [6] deals with Adenosine receptor A2a (Rattus norvegicus) (UniProt P30543). The experiment in a line: Displacement of [3H]MSX-2 from adenosine A2A receptor in rat brain striatal membranes at 1 uM relative to control. The data set is classed as cell membranes. The settings on record: Striatum, Membrane.
The target in data set [7] is T3, Adenosine receptor A2b (Homo sapiens, UniProt P29275).
T3 sequence (P29275 whole entry): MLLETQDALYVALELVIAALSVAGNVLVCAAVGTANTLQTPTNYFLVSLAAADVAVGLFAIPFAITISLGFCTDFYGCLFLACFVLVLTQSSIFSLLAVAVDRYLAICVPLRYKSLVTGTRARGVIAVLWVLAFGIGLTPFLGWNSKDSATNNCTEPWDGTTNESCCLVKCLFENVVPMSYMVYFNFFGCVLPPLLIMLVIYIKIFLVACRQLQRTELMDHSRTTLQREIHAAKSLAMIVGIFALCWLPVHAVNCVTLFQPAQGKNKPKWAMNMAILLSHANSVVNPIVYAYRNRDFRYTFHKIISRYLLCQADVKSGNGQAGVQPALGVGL
The experiment in a line: […] from human adenosine A2B receptor expressed in CHO cell membranes. The settings on record: in the assay text read “[3H]PSB-603” for “[3H]PSB-602”. The method in brief:
(§3)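 Membranes from CHO cells recombinantly expressing human A2B or A3 receptor. Radioligands are [3H]PSB-603 for A2B and [3H]PSB-11 for A3. Competition curves use six to ten test-compound concentrations spanning three orders of magnitude, with at least three independent experiments.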

For data set [8], the target named is T4, Adenosine receptor A3 (Homo sapiens, UniProt P0DMS8).
T4 sequence (P0DMS8 whole entry): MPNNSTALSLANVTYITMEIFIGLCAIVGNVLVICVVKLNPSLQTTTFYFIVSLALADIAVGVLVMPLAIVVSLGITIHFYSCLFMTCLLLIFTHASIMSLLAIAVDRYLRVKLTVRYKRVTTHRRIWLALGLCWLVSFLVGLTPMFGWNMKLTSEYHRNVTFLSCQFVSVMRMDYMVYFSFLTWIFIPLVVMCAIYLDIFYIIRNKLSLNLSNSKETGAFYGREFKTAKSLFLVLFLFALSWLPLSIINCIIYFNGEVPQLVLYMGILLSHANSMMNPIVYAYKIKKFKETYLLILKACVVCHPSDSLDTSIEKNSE
The experiment in a line: Displacement of [3H]PSB-11 from human adenosine A3 receptor expressed in CHO cell membranes. The procedure, abridged: as §3

The target in data set [9] is T5, Adenosine receptor A2b (Homo sapiens) (UniProt P29275).
T5 sequence (whole entry): T3 sequence (P29275 whole entry)
The experiment in a line: Displacement of [3H]PSB-603 from human adenosine A2B receptor expressed in CHO cell membranes at 1 uM relative to control.

For data set [10], the target named is T6, Adenosine receptor A3 (Homo sapiens) (UniProt P0DMS8).
T6 sequence (whole entry): T4 sequence (P0DMS8 whole entry)
The experiment in a line: Displacement of [3H]PSB-11 from human adenosine A3 receptor expressed in CHO cell membranes at 1 uM relative to control.

Data set [11] is described as follows: Solubility of compound in water after over night incubation by UV spectroscopic method. The class given is physicochemical. The procedure, abridged:
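Compound (10 mg, basic form) is suspended in 2 mL water, boiled 5 min, left overnight at 20 °C and filtered. The filtrate is diluted 10–80-fold in MeOH and read by UV in 90% MeOH/H2O. Concentration comes from seven-point standard curves (10^-3 to 10^-1 mg/mL) by linear regression, multiplied by the dilution factor.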

Data set [12] has as its target Cytochrome P450 3A4 (Homo sapiens, UniProt P08684). The experiment in a line: Inhibition of recombinant human CYP3A4 by bioluminescence method. The class given is ADME.
The subject of data set [13] is HEK293. The experiment in a line: Cytotoxicity against HEK293 cells assessed as decrease in cell viability after 48 hrs by formazan dye-based EZ4U assay. Particulars: Homo sapiens, HEK293, 48 h; call rule not given here. The procedure, abridged:
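HEK-293 cells are seeded at 1 × 10^4 per well and grown 24 h to 60% confluence. Compounds (25 mM DMSO stocks) are diluted into medium at final 0.1–250 μM, with DMSO ≤1%, and left 48 h.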

Data set [14] in a line: Metabolic stability in human liver microsomes at 50 uM preincubated for 5 mins followed by addition of NADPH regenerating system and measured after 120 mins by UPLC/MS analysis. The data set is classed as ADME, microsome. The settings on record: 2 h. The method in brief: as §1
A short description of data set [15]: Metabolic stability in rat liver microsomes at 50 uM preincubated for 5 mins followed by addition of NADPH regenerating system and measured after 120 mins by UPLC/MS analysis. The data set is classed as ADME, microsome. Particulars: 2 h. The procedure, abridged: as §1
Data set [16] addresses T3, Adenosine receptor A2b. The experiment in a line: Displacement of [3H]PSB-603 from human adenosine A2B receptor expressed in CHO cell membranes.
Data set [17] has as its target T4, Adenosine receptor A3. The experiment in a line: Binding affinity to human adenosine A3 receptor by radioligand displacement assay. The procedure, abridged:
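Membranes from CHO cells recombinantly expressing human A2B or A3 receptor. Competition curves use six to ten test-compound concentrations spanning three orders of magnitude, with at least three independent experiments.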

Converted amounts (≈) assume the structure as drawn.

Adenosine receptor A2a (Rattus norvegicus), sequence (P30543 whole entry): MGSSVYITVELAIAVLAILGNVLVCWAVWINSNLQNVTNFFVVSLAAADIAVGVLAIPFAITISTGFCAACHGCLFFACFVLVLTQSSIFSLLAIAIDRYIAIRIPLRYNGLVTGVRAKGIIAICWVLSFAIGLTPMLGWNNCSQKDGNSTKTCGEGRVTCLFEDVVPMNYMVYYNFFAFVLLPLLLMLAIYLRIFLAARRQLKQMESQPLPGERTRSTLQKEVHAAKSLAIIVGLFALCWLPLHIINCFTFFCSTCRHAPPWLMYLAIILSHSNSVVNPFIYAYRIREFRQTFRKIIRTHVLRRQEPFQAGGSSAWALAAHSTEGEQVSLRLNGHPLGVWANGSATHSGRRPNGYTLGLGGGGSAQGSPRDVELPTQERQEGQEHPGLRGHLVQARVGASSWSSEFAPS
Adenosine receptor A2a, sequence (P30543 whole entry): as above
Cytochrome P450 3A4, sequence (P08684 whole entry): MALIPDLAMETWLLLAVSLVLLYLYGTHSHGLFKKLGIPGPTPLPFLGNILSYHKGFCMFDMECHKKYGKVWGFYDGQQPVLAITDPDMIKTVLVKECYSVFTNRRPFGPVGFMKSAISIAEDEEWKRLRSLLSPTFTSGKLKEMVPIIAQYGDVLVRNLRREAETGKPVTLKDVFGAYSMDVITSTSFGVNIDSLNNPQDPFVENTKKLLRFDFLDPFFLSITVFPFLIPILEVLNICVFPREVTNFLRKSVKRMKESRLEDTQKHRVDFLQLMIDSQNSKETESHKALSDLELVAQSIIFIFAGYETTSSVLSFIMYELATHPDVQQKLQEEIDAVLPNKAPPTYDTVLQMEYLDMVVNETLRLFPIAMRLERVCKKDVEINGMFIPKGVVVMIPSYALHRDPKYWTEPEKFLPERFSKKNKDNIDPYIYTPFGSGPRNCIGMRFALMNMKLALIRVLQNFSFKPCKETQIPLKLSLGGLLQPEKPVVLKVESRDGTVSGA

Regarding `CCCCn1c(=O)n(CCC(C)O)c(=O)c2c1nc1n2CCCN1CCc1ccc(OCC(=O)NCCCN(CC)CC)cc1` (stereo not given), the Drug metabolism result in data set [1] and in data set [2] was “Metabolite_Detected” in each case.
For `CCCn1c(=O)c2c(nc3n2CCCN3CCc2ccc(OCC(=O)NCc3ccc(Cl)cc3)cc2)n(CCC)c1=O`, the Ki in data set [3] is over 10 µM; in data set [5], over 10 µM; in [7] it was over 1 µM; in [8], 1.09 µM. The inhibition is 18% in data set [4], 24% in [6] and -4% in data set [9].
`CCCCn1c(=O)[nH]c2nc3n(c2c1=O)CCCN3CCc1ccc(OCC(=O)NCCCN(CC)CC)cc1`: the Drug metabolism result in data set [2] is “Metabolite_Detected”.
Turning to `CCCCn1c(=O)c2c(nc3n2CCCN3CCc2ccc(OCC(=O)NCc3ccc(F)cc3)cc2)n(CCCC)c1=O`, the inhibitory constant (Ki) in [3] is 1.01 µM; in data set [5] it was over 10 µM; in data set [7], over 1 µM; in [8], over 1 µM. Besides, the inhibition was found to be 32% in data set [6], 40% in [10] and 43% in data set [9].
Take `CCCn1c(=O)c2c(nc3n2CCCN3CCc2ccc(OCC(=O)NCc3cccc(OC)c3)cc2)n(CCC)c1=O`: the inhibition constant (Ki) was over 10 µM in [3], over 10 µM in data set [5], over 1 µM in data set [7] and over 1 µM in data set [8]. Also, the inhibition in data set [4] turned out to be 22%; in [6] it was 37%; in [10] it was 28%; in data set [9], 39%.
With `CCCCn1c(=O)c2c(nc3n2CCCN3CCc2ccc(OCC(=O)NCCCN(CC)CC)cc2)n(CCCC)c1=O`, the Ki in data set [3] came to 0.0248 µM; in data set [5], 0.318 µM; in data set [7] it was 0.126 µM; in data set [8], 0.248 µM. This compound yielded a solubility in [11] of 632 µM (≈ 385 µg/mL). Also, the IC50 was 0.23 µM in [12] and 27.3 µM in data set [13].
In the case of `CCCCn1c(=O)c2c(nc3n2CCCN3CCc2ccc(OCC(=O)NCCC(=O)O)cc2)n(CCCC)c1=O`, the Drug metabolism entry in [1] and in data set [2] was “Metabolite_Detected” each time.
Regarding `CCCCn1c(=O)c2c(nc3n2CCCN3CCc2ccc(OCC(=O)NCCN3CCCC3)cc2)n(CCCC)c1=O`, the Ki in [3] came to 0.0366 µM; in [5], 0.455 µM; in data set [8], 0.204 µM; in [16], 0.0663 µM. For the same compound, the “inhibition (INH)” value in data set [12] (human, recombinant enzyme) is on record as “Not Active”. The IC50 in [13] stood at 23.4 µM. Moreover, the Stability result in data set [14] and in data set [15] was “Stable” each time.
`CCCCn1c(=O)c2c(nc3n2CCCN3CCc2ccc(OCC(=O)NCCCNCC)cc2)n(CCCC)c1=O`: the Drug metabolism entry in data set [1] and in [2] was “Metabolite_Detected” throughout.
`CCCn1c(=O)c2[nH]c(C34CC5CC(CC3C5)C4)nc2n(CCC)c1=O` [ROLOFYLLINE] had a Ki in data set [17] of 4.39 µM.

One may read the Ki as a measure of affinity in units of concentration, obtained from inhibition or displacement. Lower therefore signals tighter binding. As usually defined, the inhibition is the change of the read-out against control, counted positive when it falls. As usually defined, the solubility is how much of the substance goes into solution per volume. Low values mean a poorly soluble substance, high ones a readily soluble substance. The IC50 is the concentration that gives 50% inhibition.
